Bioassay records as filed in PubChem BioAssay.
NS3 helicase inh – blocks Hepatitis C virus NS3 helicase unwinding; NS3 helicase DNA unwinding, Cy5 molecular beacon fluorescence; inhibition, % at 10.9 µM; 290,000 tested, 0.56% active; AID 1800;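 active = inhibition above the mean of all tested compounds plus 3 SD, set per campaign, cut at about 35% in these data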;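 note: 0% = DMSO wells and 100% = thioflavine S control wells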
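System: NS3 helicase fragment of HCV / Schedule: 1 h at 25 °C / Control set: DMSO alone as 0% and 110 µM thioflavine S as 100% / Reagent: Cy5/quencher beacon DNA duplex and ATP to start / Technique: Cy5 fluorescence / Replication: singlicate / Evaluation: % inhibition of end-to-start signal ratio versus controls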
HCV core dimer – HCV core protein dimerization inhibition | TR-FRET GST/Flag-core106 dimerization, 1536-well | inhibition, % at 5 µM | 300,000 tested, 0.33% active;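 active = inhibition above the mean of all tested compounds plus 3 SD, set per screening campaign, cut at about 45% in these data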
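Test system: GST/Flag-tagged HCV core106 proteins; Medium: KF-containing HEPES buffer, pH 7.45, DTT, CHAPS, BSA; Times: compound-protein-antibody incubation 4 h at 22.5 °C; Detection: TR-FRET 671 and 617 nm emission; Benchmarks: wells lacking GST-core106 and wells with excess unlabelled core106.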
PHOSPHO1 block – blocks human PHOSPHO1 phosphatase activity. Q8TCT1. recombinant PHOSPHO1, absorbance phosphatase assay. inhibition, % at 13.3 µM. 290,000 tested, 1.1% active; in the data active = inhibition above about 60%
Target sequence (Q8TCT1 whole entry, looked up): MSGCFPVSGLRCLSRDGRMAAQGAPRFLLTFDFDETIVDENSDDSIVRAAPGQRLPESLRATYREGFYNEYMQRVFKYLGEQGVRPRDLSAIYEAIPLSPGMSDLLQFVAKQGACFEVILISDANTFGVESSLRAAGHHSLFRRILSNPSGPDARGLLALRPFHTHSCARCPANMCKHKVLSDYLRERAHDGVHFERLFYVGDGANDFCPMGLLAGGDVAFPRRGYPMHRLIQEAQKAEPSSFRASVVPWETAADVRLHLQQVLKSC
IMP-1 inhibitor – blocks Pseudomonas aeruginosa IMP-1 metallo-beta-lactamase; purified IMP-1, nitrocefin hydrolysis, epi-absorbance fluorescence; inhibition, % at 5.6 µM; 290,000 tested, 0.45% active;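 active = inhibition above the mean plus 3 SD of all compounds in the same screening run, cut at about 4.5% in these data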;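 note: 0% = IMP-1 with DMSO and 100% = DMSO wells lacking enzyme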
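system = purified recombinant IMP-1 beta-lactamase | amount = 0.2 nM IMP-1, as dispensed | medium = HEPES buffer pH 7.1 with ZnSO4 and Brij 35 | times = 25 °C, 15 min preincubation, 25 min reaction | detection = plate fluorescence quenching by hydrolysis product, ex 480/em 530 nm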
SUMO HTRF inh – blocks human SUMOylation mediated by UBC9. P63279. HTRF SUMOylation assay, SAE1/SAE2 + UBC9, in vitro. inhibition, % at 35 µM. 290,000 tested, 0.36% active. AID 2006; in the data active = inhibition above about 50%, passing the limit was not always enough
Target sequence (P63279 whole entry, looked up): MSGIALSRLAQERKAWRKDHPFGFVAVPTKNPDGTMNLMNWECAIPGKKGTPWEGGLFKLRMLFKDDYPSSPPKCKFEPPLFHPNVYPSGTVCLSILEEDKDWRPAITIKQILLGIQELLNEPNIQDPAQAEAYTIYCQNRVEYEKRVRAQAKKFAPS
VIM-2 inhibitor – blocks Pseudomonas aeruginosa VIM-2 metallo-beta-lactamase; purified VIM-2, nitrocefin hydrolysis, epi-absorbance fluorescence; inhibition, % at 5.6 µM; 290,000 tested, 0.89% active; AID 1527;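 active = inhibition above the mean of all tested compounds plus 3 SD, cutoff set per screening run, cut at about 7.5% in these data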;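 note: red hydrolysis product quenches plate fluorescence so inhibitors raise well fluorescence; 0% = enzyme with DMSO and 100% = DMSO without enzyme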
NS3 hel confirm – HCV NS3 helicase inhibition, confirmation assay; inhibition, % at 10.9 µM; AID 1943; shares compounds with NS3 helicase inh; NS3 helicase DNA unwinding, Cy5 molecular beacon fluorescence; 1,600 tested, 31% active;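 active = inhibition above the mean of all tested compounds plus 3 SD, cutoff set per campaign, cut at about 36% in these data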
FID counter trip – counter-screen for HCV NS3 helicase inhibitors: DNA intercalator displacement; DNA fluorescent intercalator displacement, fluorescence; AID 1945; 1,600 tested, 4% active; shares compounds with NS3 helicase inh; inhibition, % at 7.9 µM; in the data active = inhibition above about 37%;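 note: 0% = vehicle and 100% = reference compound; higher means more displacement of ethidium bromide from the DNA hairpin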
* hit, by the source's call; nt = no result shown. This is a sample that favours compounds with a hit; in the whole collection about 3.1% have one here.

SMILES | NS3 helicase inh | HCV core dimer | PHOSPHO1 block | IMP-1 inhibitor | SUMO HTRF inh | VIM-2 inhibitor | NS3 hel confirm | FID counter trip
CN1CCN(C(c2ccc(Br)cc2)c2cc(Cl)c3cccnc3c2O)CC1 (stereo unspecified) | 40* | -8 | -69 | -3 | -45 | -4 | 19 | 74*
COc1ccc(-n2cccc2/C=C2\C(=N)N3N=C(C(C)C)SC3=NC2=O)cc1 | 25 | 24 | 44 | -2 | 19 | -2 | nt | nt
C=CCOC(=O)c1[nH]c2c(c1C)C(=O)CC(c1ccco1)C2 (stereo unspecified) | 39* | 28 | 6 | -4 | 1 | -2 | -4 | 6
COc1cc(/C=C2/C(=O)NN(c3cccc(Cl)c3)C2=O)cc(OC)c1O | 46* | 8 | 39 | -7 | -12 | -7 | 51* | 14
CCOC(=O)C1CCN(C(=O)CCn2c(=O)c3cccn3c3cccnc32)CC1 | -1 | 7 | 33 | -3 | -17 | 4 | nt | nt
CCc1ccccc1NC(=O)C1CCN(S(C)(=O)=O)CC1 | nt | 1 | nt | nt | nt | nt | nt | nt
Cc1c(OCC(=O)NC(Cc2ccc(Cl)cc2)C(=O)O)ccc2c3c(c(=O)oc12)CCC3 (stereo unspecified) | 29 | -2 | 14 | -1 | -5 | 6 | nt | nt
COC(=O)c1ccccc1-c1ccc(/C=N/NC(=O)c2cc3ccccc3o2)o1 | 38* | 1 | 16 | -3 | -2 | -1 | -5 | -26
CC(/C=C1\SC(=S)N(NC(=O)c2ccncc2)C1=O)=C\c1ccccc1 | 78* | 2 | 20 | 0 | -8 | -3 | 34 | 2
Cc1cccn2c(=O)c3cc(C(=O)NC4CCCC4)c(=N)n(C4CCCCC4)c3nc12 | 40* | -16 | 10 | -2 | 2 | 2 | -14 | 18
Cc1ccc(N2C(=O)CS/C2=N\C(=S)Nc2ccccc2)cc1 | 8 | -6 | 8 | 0 | 15 | 0 | nt | nt
Cc1ccc(/C=C/C(=O)Nc2cccc(S(=O)(=O)N3CCOCC3)c2)o1 | 48* | 21 | 2 | -3 | 30 | -3 | -1 | 18
CC(/C=C1\SC(=S)N(C(C(=O)O)C(C)C)C1=O)=C\c1ccccc1 (stereo unspecified) | 36* | 24 | 4 | 0 | 19 | 2 | 68* | 27
Cc1ccc2sc(N3CCN(CCNC(=O)c4ccco4)CC3)nc2c1C | nt | -2 | nt | nt | nt | nt | nt | nt
O=C(O)c1cc(N/N=C/C=C/c2ccccc2[N+](=O)[O-])ccc1Cl | 43* | -5 | 12 | -1 | -1 | 2 | 52* | -3
CCc1cc(C(=O)N2CCCC(C(=O)c3cccc4ccccc34)C2)n(C)n1 (stereo unspecified) | -4 | 4 | 35 | -1 | 3 | 0 | nt | nt
COc1cccc(C2c3[nH]c4ccccc4c3C[C@H]3C(=O)N(CCCOC(C)C)CC(=O)N23)c1 (stereo partly specified) | 85* | 0 | 22 | -2 | 17 | -1 | -9 | -28
COc1ccc(CC(=S)N2CCOCC2)cc1OC | -3 | -2 | 24 | 0 | -3 | -4 | nt | nt
CC(Oc1cc2oc(=O)c3c(c2cc1Cl)CCC3)C(=O)NCC1CCC(C(=O)O)CC1 (stereo unspecified) | 6 | -13 | -44 | -1 | -3 | 7 | nt | nt
CCOc1ccc2nc(Nc3nc(CSc4nnnn4-c4ccccc4)cc(=O)[nH]3)nc(C)c2c1 | 0 | -2 | 1 | -1 | 18 | 1 | nt | nt
CCCCc1cc(=O)oc2cc(OCC(=O)N[C@@H](Cc3ccccc3)C(=O)O)ccc12 | 50* | -2 | 18 | -2 | 9 | 0 | 24 | -26
CCOc1ccc(CNC(=O)c2ccccc2NC(=O)C2=CSCCO2)cc1 | -12 | 7 | 22 | 0 | 5 | -1 | nt | nt
CCOC(=O)C1=C(C)Nc2nc(SCC)nn2C1c1ccc(OC)cc1 (stereo unspecified) | -5 | -2 | -16 | -1 | 20 | 1 | nt | nt
COc1ccccc1CNC(=O)CCS(=O)(=O)c1ccc2c(c1)CCN2C(C)=O | 0 | -1 | 38 | -4 | 3 | -1 | nt | nt
Cc1[nH]c2c(ccc3cccnc32)c1C | 0 | 3 | 15 | -2 | 43 | 4 | nt | nt
SMILES | NS3 helicase inh | HCV core dimer | PHOSPHO1 block | IMP-1 inhibitor | SUMO HTRF inh | VIM-2 inhibitor | NS3 hel confirm | FID counter trip
Cc1ccc(N=C2NC(=O)/C(=C/C=C/c3ccco3)S2)cc1 | 114* | 59* | 0 | 4 | 46 | -1 | 9 | 3
O=C(NC1CCS(=O)(=O)C1)/C(=C\c1ccccc1)NC(=O)c1ccccc1 (stereo unspecified) | 9 | -2 | 4 | 1 | -4 | -1 | nt | nt
Cn1c(COc2ccccc2)nnc1SCc1nc2ccccc2[nH]1 | -4 | 1 | 36 | -2 | -1 | -2 | nt | nt
Cn1c2ccccc2c2cc(/C=N/NC(=O)c3cc(O)cc(O)c3)ccc21 | 23 | 15 | 24 | -2 | 12 | 0 | nt | nt
COC(=O)c1ccc(OCC(O)CNCC(c2ccc(OC)cc2)N(C)C)c(OC)c1 (stereo unspecified) | -9 | -1 | 10 | -2 | -10 | -1 | nt | nt
Cc1ccc(S(=O)(=O)NC(=O)Nc2ccc(N(C)C)cc2)cc1 | 51* | -155 | 14 | -14 | -233 | 0 | 70* | 23
O=C(c1cc(COc2ccc(F)c(F)c2)on1)N1CCN(C2CCCCC2)C(=O)C1 | 3 | 10 | 40 | -1 | 1 | 0 | nt | nt
Cc1ccc(C2=NCCn3c2c2ccc(C(F)(F)F)cc2[n+]3[O-])cc1 | nt | 3 | nt | nt | nt | nt | nt | nt
Cc1cc(C)cc(OC(C)C(=O)NCCCn2ccnc2)c1 (stereo unspecified) | -6 | 12 | 40 | -1 | 18 | -2 | nt | nt
Cn1c(SCC(=O)N2CCOCC2)nc2c(c1=O)SCC2 | 9 | 5 | 9 | -1 | 16 | -1 | nt | nt
O=C(COC(=O)/C=C/c1cccc(Cl)c1)Nc1ccc2[nH]c(=O)[nH]c2c1 | nt | 0 | nt | nt | nt | nt | nt | nt
CCn1cc(C(=O)O)c(=O)c2cc(F)c(N3CCN(C(=S)NC(=O)c4ccccc4Br)CC3)cc21 | 50* | 7 | 24 | 1 | -2 | 2 | 12 | 1
Cc1[nH]c2ccccc2c1N=Nc1ccccc1C(=O)O | 44* | -20 | -2 | -2 | 25 | -4 | 5 | 13
Cc1nn(-c2ccccc2)c2nc(-c3ccco3)cc(C(=O)O)c12 | 42* | 14 | -4 | -3 | 28 | 0 | 67* | -9
O=c1cc(-c2ccco2)nc(SCc2cccc(Cl)c2)[nH]1 | 45* | 4 | 19 | -1 | 19 | 0 | 9 | -9
CCc1ccc(-n2c(SCC(=O)N3Cc4ccccc4CC3C(=O)O)nnc2-c2ccncc2)cc1 (stereo unspecified) | 42* | 6 | 12 | 0 | 4 | 1 | -26 | -24
COc1ccccc1C(=O)Nc1c2c(nn1-c1ccc([N+](=O)[O-])cc1)CS(=O)(=O)C2 | -1 | -5 | 22 | -3 | 17 | 1 | nt | nt
